For one molecule, Activity, Survival and IC50 results are on record in ChEMBL document CHEMBL1143730, “Probing the bioactive constituents from chemotypes of the sponge Psammocinia aff. bulbosa” (J Nat Prod, 2007).

The structures appear in SMILES notation. Values after ≈ are worked out from the molar mass of the structure shown.

Data set [1] relates to HCT-116. Nature of the data set: Antitumor activity in human HCT116 tumor-bearing SCID mouse at 62 ug/kg bolus injection after 23 days relative to control. In kind it is functional. A digest of the protocol: (§1)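 SCID mice (>17 g, weights within 5 g) implanted subcutaneously with 10⁶ tissue-culture-derived HCT-116 cells, 5 per group. Starting 1 day after inoculation, a single intravenous tail-vein bolus (drug at […], 0.25 mL) was given in DMSO diluted 1:1 with Cremophor–propylene glycol (40:60), then ≥20-fold in saline. Tumor weight followed daily. Minimum %T/C reported. Sacrifice at day 30.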

The subject of data set [2] is HCT-116. In words: Survivability of human HCT116 cells assessed as cell kill at >=3 ng/mL after 2 hrs. In kind it is functional.
Data set [3] can be described thus: Growth inhibition of H125 cells. It is filed as functional, cell-based. The note with it: Homo sapiens, NCI-H125. A digest of the protocol: (§2)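 Cells seeded at 5×10^4 per T25 flask in RPMI 1640 with 15% BCS, pen/strep and glutamine. After 3 days (log phase, 5×10^5 cells/flask), compound was added at 10 to 10^-5 μg/mL. After 3 more days, cells were trypsinized and viable and dead cells counted by 0.08% trypan blue exclusion. IC50 determined.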

Data set [4] relates to Mus musculus. In words: Toxicity in SCID mouse at 125 ug/kg bolus injection. In kind it is organism-based. The note with it: in vivo, 0.125 mg/kg. A digest of the protocol:
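HCT-116 tumor-bearing SCID mice (>17 g, 5 per group). Single intravenous tail-vein bolus of 125 μg/kg (drug at […], 0.25 mL) started 1 day after subcutaneous inoculation of 10⁶ cells. Vehicle was DMSO diluted 1:1 with Cremophor–propylene glycol (40:60), then ≥20-fold in saline. Mice were monitored until sacrifice at day 30.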

Data set [5] has as its system HCT-116. Nature of the data set: Antitumor activity in human HCT116 tumor-bearing SCID mouse at 31 ug/kg bolus injection after 23 days relative to control. In kind it is functional. A digest of the protocol: as §1
For data set [6], the system named is HCT-116. In words: Survivability of human HCT116 cells assessed as cell kill at >=120 pg/mL after 168 hrs. It is filed as functional.
For data set [7], the system named is HCT-116. Nature of the data set: Survivability of human HCT116 cells assessed as cell kill at >= 2 ng/mL after 24 hrs. In kind it is functional.
Data set [8] has as its system MDA-MB-231. Nature of the data set: Growth inhibition of MDA-MB-231 cells. In kind it is functional, cell-based. The note with it: Homo sapiens. A digest of the protocol: as §2
Data set [9] concerns L1210. In words: Growth inhibition of L1210 cells. The note with it: Mus musculus. In kind it is functional, cell-based. A digest of the protocol: as §2
Data set [10] relates to HT-29. In words: Growth inhibition of HT29 cells. The note with it: Homo sapiens. It is filed as functional, cell-based. A digest of the protocol: as §2

On to `C=C(C)C[C@H](OC)[C@H](O)C(=O)N[C@@H](OC)C1C[C@@H](O)C(C)(C)[C@@H](C[C@H](O)[C@@H](C)[C@@H]2Cc3c(C)c(O)cc(O)c3C(=O)O2)O1` (stereo not given in full) [IRCINIASTATIN], for which the Activity is reported as 75% in data set [1], “Toxic” in [4] and 86% in data set [5]. Moreover, the Survival in [2], in data set [6] and in data set [7] was 90% throughout. Also, the IC50 (commonly the concentration needed to halve the response being measured) in data set [3] came out at 0.12 ng/mL (≈ 0.197 nM); in data set [8], 0.2 ng/mL (≈ 0.328 nM); in [9] it was 0.18 ng/mL (≈ 0.295 nM); in data set [10] it was 5 ng/mL (≈ 8.2 nM).
